From ChEMBL document CHEMBL1144579, “Synthesis and antiparasitic evaluation of bis-2,5-[4-guanidinophenyl]thiophenes” (Eur J Med Chem, 2007)
The source made the active and inactive calls. The rule behind the calls is not given here.

Legend:
Trypanosoma cruzi = experiment: Antiparasitic activity against Trypanosoma cruzi Tulahuen LacZ C4; type: functional, organism-based
[1] = test system: Trypanosoma brucei rhodesiense; experiment: Antitrypanosomal activity in Trypanosoma brucei rhodesiense STIB900 infected mouse at 20 mg/kg, ip administered for 4 days; type: functional, organism-based; parameters: dose 20 mg/kg
Leishmania donovani = experiment: Antiparasitic activity against Leishmania donovani; type: functional, organism-based
Mus musculus [2] = experiment: Survival of Trypanosoma brucei rhodesiense STIB900 infected mouse at 20 mg/kg, ip administered for 4 days; type: functional; settings: route intraperitoneal
L6 = experiment: Cytotoxicity against rat L6 cells by alamar blue assay; type: cell-based
Plasmodium falciparum = experiment: Antiparasitic activity against Plasmodium falciparum K1; type: functional, organism-based
Outline: (§1)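 In vitro IC50s against T. b. rhodesiense STIB900 and P. falciparum K1 are means of at least two independent experiments. The IC50 values averaged for each compound were within a factor of two of each other.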

[3] = test system: Trypanosoma brucei rhodesiense; experiment: Antiparasitic activity against Trypanosoma brucei rhodesiense STIB900; type: functional, organism-based; outline: as §1
Mus musculus [4] = experiment: Survival of Trypanosoma brucei rhodesiense STIB900 infected mouse at 5 mg/kg, ip administered for 4 days; type: functional; settings: route intraperitoneal

| SMILES | IC50 (Trypanosoma cruzi) [µM] | Activity [1] | IC50 (Leishmania donovani) [µM] | Survival (Mus musculus [2]) [days] | IC50 (L6) [µM] | IC50 (Plasmodium falciparum) [µM] | IC50 [3] [µM] | Survival (Mus musculus [4]) [days] |
| --- | --- | --- | --- | --- | --- | --- | --- | --- |
| N=C(N)c1ccc(OCCCCCOc2ccc(C(=N)N)cc2)cc1 [PENTAMIDINE] | 5.35 | inactive | 1.9 | 40.8 |  |  |  |  |
| CCN(CC)CCCC(C)Nc1ccnc2cc(Cl)ccc12 (centres undefined) [CHLOROQUINE] |  |  |  |  | 188 |  |  |  |
| N=C(Nc1ccc(-c2ccc(-c3ccc(NC(=N)NC4CCCCC4)cc3)s2)cc1)NC1CCCCC1 | 1.7 |  | 2.5 |  | 4.3 | 0.16 | 0.354 |  |
| N=C(Nc1ccc(-c2ccc(-c3ccc(NC(=N)NC4CCCC4)cc3)s2)cc1)NC1CCCC1 | 8.4 |  | 1.5 | >39.5 | 15.9 | 0.134 | 0.306 |  |
| N=C(N)Nc1ccc(-c2ccc(-c3ccc(NC(=N)N)cc3)s2)cc1 | 154 | inactive | 6.7 | 43 | 100 | 0.0036 | 0.028 |  |
| Cc1ccc(NC(=N)Nc2ccc(-c3ccc(-c4ccc(NC(=N)Nc5ccc(C)cc5)cc4)s3)cc2)cc1 | 3.7 |  | 16 |  | 1.1 | 0.0427 | 0.573 |  |
| CNC(=N)Nc1ccc(-c2ccc(-c3ccc(NC(=N)NC)cc3)s2)cc1 | 30.5 |  | 6.2 | >40.25 | 54.3 | 0.023 | 0.0062 |  |
| N=C(Nc1ccccc1)Nc1ccc(-c2ccc(-c3ccc(NC(=N)Nc4ccccc4)cc3)s2)cc1 | 9.9 |  | 35 |  | 2.5 | 0.154 | 1.9 |  |
| N=C(N)c1ccc(-c2ccc(-c3ccc(C(=N)N)cc3)o2)cc1 [FURAMIDINE] | 23.3 | inactive | 2.8 | >52.5 |  |  |  |  |
| CC(C)NC(=N)Nc1ccc(-c2ccc(-c3ccc(NC(=N)NC(C)C)cc3)s2)cc1 | 28.2 |  | 11 |  | 69.4 | 0.107 | 0.116 | >34 |
